Laboratory results published in paper PMC3831274 (Bioorganic & medicinal chemistry, 2013).

Assays:
Human Mcl-1 = Human Mcl-1 (Homo sapiens, UniProt Q07820); experiment: fluorescence polarization; assay type: binding; details: for Mcl-1 potency relative to initial hit 1 (in words): SAR of phenyl region
Mcl1-1780 [1] = experiment: nuclear apoptosis determination; assay type: cell-based, mouse; details: Mcl1-1780, 24 hours
Bcl2-1863 [2] = experiment: nuclear apoptosis determination; assay type: cell-based, mouse; details: Bcl2-1863, 24 hours
Bcl-xL = Bcl-xL (Homo sapiens, UniProt Q07817); experiment: fluorescence polarization; assay type: binding
Chain of Bcl-xL (Q07817 1-209 limits assumed): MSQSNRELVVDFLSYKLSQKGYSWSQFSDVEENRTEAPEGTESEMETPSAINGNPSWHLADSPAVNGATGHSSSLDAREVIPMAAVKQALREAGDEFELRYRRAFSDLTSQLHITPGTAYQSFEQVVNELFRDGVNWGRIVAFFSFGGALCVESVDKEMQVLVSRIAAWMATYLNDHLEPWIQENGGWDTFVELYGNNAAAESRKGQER

[3] = tested on: several cell lines derived from various human malignancies; experiment: antiproliferative activity across several cell lines; assay type: cell-based
Summary of the method: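 Cells at 2.5 × 10⁵ cells/mL in 384-well plates; suspension lines in RPMI-1640/10% FBS (mouse lines plus β-mercaptoethanol), adherent lines in DMEM/10% FBS. Seven 2-fold dilutions from 5 µM or 20 µM top; DMSO top 0.2%. 37°C, 48 h; PrestoBlue read-out. Media background subtracted; viability normalized to cells-only wells (100%). Two independent triplicate runs (n=6) or three replicate experiments, by cell set.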

CYP450 1A2 = target: T1, CYP450 1A2 (Homo sapiens, UniProt P05177); experiment: CYP450 inhibition 1A2
T1 sequence (P05177 1-516): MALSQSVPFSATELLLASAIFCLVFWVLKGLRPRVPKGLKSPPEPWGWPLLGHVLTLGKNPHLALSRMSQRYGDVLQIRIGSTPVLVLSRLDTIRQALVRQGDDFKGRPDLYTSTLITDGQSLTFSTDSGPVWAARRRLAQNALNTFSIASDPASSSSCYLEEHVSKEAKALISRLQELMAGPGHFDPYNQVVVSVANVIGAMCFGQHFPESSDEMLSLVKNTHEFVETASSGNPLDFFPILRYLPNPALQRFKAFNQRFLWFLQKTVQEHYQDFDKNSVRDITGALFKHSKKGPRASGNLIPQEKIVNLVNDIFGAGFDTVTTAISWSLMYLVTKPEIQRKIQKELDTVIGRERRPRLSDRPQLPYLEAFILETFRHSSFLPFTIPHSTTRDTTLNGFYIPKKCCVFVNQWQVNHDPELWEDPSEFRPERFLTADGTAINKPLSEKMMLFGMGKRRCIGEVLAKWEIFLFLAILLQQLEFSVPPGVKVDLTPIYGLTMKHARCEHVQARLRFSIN

Bcl2-1863 [4] = experiment: Annexin V apoptosis assay; assay type: cell-based, mouse; details: Bcl2-1863, 16 hours, 0.15 µM-40 µM
Mcl1-1780 [5] = experiment: cytochrome c release determination; assay type: cell-based, mouse; details: Mcl1-1780 compared with Bcl2-1863, 2 hours
SUDHL-10 = experiment: cytochrome c release determination; assay type: cell-based, human; details: SUDHL-10, 2 hours, 20µM EU-5346 or 100µM Puma
SUDHL-8 = experiment: cytochrome c release determination; assay type: cell-based, human; details: SUDHL-8, 2 hours, 20µM EU-5346 or 100µM Puma
CYP450 3A4 = CYP450 3A4 (Homo sapiens, UniProt P08684); experiment: CYP450 inhibition 3A4; assay type: in vitro ADME
Chain of CYP450 3A4 (P08684 whole entry): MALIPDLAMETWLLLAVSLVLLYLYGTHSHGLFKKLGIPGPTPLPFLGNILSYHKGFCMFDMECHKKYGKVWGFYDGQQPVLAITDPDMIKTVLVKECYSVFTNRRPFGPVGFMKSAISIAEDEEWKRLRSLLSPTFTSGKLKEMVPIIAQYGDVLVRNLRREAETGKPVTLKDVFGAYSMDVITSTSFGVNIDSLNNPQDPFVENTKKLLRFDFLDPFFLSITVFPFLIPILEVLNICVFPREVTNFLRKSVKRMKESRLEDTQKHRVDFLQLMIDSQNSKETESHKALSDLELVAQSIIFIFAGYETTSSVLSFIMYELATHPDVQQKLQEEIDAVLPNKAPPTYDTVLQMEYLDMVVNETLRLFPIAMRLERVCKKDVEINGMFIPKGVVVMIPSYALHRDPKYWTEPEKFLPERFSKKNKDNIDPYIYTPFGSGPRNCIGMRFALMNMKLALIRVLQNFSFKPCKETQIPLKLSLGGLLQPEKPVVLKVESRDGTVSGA

SUDHL-6 = experiment: cytochrome c release determination; assay type: cell-based, human; details: SUDHL-6, 2 hours, 20µM EU-5346 or 100µM Puma
Mcl1-1780 [6] = experiment: Annexin V apoptosis assay; assay type: cell-based, mouse; details: Mcl1-1780, 16 hours, 0.15 µM-40 µM
CYP450 2D6 = CYP450 2D6 (Homo sapiens, UniProt P10635); experiment: CYP450 inhibition 2D6; assay type: in vitro ADME
Chain of CYP450 2D6 (P10635 whole entry): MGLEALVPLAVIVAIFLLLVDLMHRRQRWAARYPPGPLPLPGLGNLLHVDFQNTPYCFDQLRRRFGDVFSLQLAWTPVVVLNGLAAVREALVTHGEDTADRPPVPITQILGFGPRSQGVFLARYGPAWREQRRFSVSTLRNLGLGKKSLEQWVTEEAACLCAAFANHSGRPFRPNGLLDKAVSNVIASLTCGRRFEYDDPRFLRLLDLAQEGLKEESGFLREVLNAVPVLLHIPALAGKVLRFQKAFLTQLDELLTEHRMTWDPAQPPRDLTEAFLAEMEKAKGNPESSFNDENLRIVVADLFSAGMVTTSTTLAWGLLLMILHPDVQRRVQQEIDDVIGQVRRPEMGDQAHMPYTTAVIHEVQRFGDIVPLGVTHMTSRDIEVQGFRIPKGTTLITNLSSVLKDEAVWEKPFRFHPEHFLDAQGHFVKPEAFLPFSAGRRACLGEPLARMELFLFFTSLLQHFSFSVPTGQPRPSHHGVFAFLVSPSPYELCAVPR

CYP450 2C9 = CYP450 2C9 (Homo sapiens, UniProt P11712); experiment: CYP450 inhibition 2C9; assay type: in vitro ADME
Chain of CYP450 2C9 (P11712 whole entry): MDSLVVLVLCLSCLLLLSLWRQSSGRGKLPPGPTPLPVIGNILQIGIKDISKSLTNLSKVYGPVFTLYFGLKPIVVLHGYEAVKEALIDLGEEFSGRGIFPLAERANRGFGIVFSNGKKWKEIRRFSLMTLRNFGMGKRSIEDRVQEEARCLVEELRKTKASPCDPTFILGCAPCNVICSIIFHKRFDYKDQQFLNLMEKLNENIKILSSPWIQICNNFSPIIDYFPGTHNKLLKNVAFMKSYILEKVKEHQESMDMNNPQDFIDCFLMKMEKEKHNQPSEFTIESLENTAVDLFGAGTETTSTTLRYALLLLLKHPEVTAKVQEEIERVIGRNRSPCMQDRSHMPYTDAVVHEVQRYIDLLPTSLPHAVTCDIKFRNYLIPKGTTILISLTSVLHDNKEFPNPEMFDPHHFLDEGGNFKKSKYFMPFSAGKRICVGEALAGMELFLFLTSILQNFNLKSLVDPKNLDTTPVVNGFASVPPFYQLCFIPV

Chain of Human Mcl-1 (Q07820 1-327 limits assumed): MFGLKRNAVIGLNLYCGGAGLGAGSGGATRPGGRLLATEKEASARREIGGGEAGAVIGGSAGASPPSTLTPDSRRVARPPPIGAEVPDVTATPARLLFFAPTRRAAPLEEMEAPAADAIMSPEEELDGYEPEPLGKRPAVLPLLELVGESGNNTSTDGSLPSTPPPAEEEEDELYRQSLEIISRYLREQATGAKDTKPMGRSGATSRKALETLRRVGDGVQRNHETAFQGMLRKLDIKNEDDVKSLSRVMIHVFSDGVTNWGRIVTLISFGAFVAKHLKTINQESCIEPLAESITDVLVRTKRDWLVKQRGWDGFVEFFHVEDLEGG

Cc1ccnc(NC(c2ccc(F)cc2)c2cc(Cl)c3cccnc3c2O)c1 (stereo not shown) [Compound 8]
Mcl-1 potency relative to initial hit 1 (in words) (Human Mcl-1): five-fold more potent

COc1ccc(C(Nc2ccccn2)c2cc(Cl)c3cccnc3c2O)cc1 (stereo not shown) [Compound 6]
Mcl-1 potency relative to initial hit 1 (in words) (Human Mcl-1): enhanced potency

Oc1c(C(Nc2ccccn2)c2ccco2)cc(Cl)c2cccnc12 (stereo not shown) [Compound 7]
Mcl-1 potency relative to initial hit 1 (in words) (Human Mcl-1): enhanced potency

CC1(C)CCC(c2ccc(Cl)cc2)=C(CN2CCN(c3ccc(C(=O)NS(=O)(=O)c4ccc(N[C@H](CCN5CCOCC5)CSc5ccccc5)c(S(=O)(=O)C(F)(F)F)c4)cc3)CC2)C1 [Navitoclax, reference compound]
induction of nuclear apoptosis / reduced viability (DAPI) (Mcl1-1780 [1]): only minimal effectiveness | induction of nuclear apoptosis / reduced viability (DAPI) (Bcl2-1863 [2]): distinct preference in inducing apoptosis

CCN1CCN(C(c2ccc(C(F)(F)F)cc2)c2cc(Cl)c3cccnc3c2O)CC1 (stereo not shown) [Compound 9]
IC50 (Bcl-xL; read-out: Bcl-xL IC50, FP assay, GST-Bcl-xL, FITC-Bim): 40 µM | EC50 ([3]; Homo sapiens, read-out: EC50 values, range over cell lines): 0.3 to 15 µM | efficacy in cellular proliferation assays (in words) ([3]; Mcl1-1780, Bcl2-1863, SUDHL-6, NCIH929): low micromolar efficacy | IC50 (CYP450 1A2): > 10 µM | percent of Annexin V positive cells (Bcl2-1863 [4]): displayed dose-dependency | cytochrome c release (Mcl1-1780 [5]): significantly greater | induction of nuclear apoptosis / reduced viability (DAPI) (Mcl1-1780 [1]): reduces viability with a marked preference | cytochrome c release (SUDHL-10): significantly reduced | cytochrome c release (SUDHL-8): significantly reduced | IC50 (CYP450 3A4): > 10 µM | cytochrome c release (SUDHL-6): greatest extent of cytochrome c release | percent of Annexin V positive cells (Mcl1-1780 [6]): greater in Mcl1-1780 than in Bcl2-1863 | IC50 (CYP450 2D6): > 10 µM | IC50 (CYP450 2C9): > 10 µM

O=C(O)COc1ccccc1C(Nc1ccccn1)c1cc(Cl)c2cccnc2c1O (stereo not shown) [Compound 1]
selectivity over Bcl-xL (Human Mcl-1; Mcl-1 versus Bcl-xL, FP assays): greater than 40 fold | inhibition of Bcl-xL (Bcl-xL; at 100 µM): no appreciable inhibition | antiproliferative activity (in words) ([3]; cell lines not specified): only modest antiproliferative activity
